pEC50: −log10 of the molar value.
Columns and labels:
Type in all cases: functional, cell-based
[1] = molecular target: T1, Peroxisome proliferator-activated receptor alpha (Homo sapiens, UniProt Q07869); test: Agonist activity at human PPAR-alpha expressed in african green monkey CV-1 cells after 24 hrs by luciferase reporter gene assay
T1 sequence (Q07869 whole entry): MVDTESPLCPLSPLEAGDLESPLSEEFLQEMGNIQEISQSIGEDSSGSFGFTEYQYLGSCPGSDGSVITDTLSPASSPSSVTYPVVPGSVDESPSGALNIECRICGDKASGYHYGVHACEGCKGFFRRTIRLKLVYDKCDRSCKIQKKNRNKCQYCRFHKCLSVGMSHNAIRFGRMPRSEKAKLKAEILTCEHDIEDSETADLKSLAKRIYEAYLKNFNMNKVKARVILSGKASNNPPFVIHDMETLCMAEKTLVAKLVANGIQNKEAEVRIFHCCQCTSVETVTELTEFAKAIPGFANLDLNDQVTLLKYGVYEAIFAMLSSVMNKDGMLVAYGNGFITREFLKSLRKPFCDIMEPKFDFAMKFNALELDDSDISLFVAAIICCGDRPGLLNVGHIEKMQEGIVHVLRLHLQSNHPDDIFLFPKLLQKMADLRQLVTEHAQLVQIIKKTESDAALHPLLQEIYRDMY
Procedure, shortened: (§1)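 Cell-based co-transfection reporter assay, with EC50 values derived for each PPAR subtype.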

[2] = molecular target: T2, Peroxisome proliferator-activated receptor gamma (Homo sapiens, UniProt P37231); test: Agonist activity at human PPAR-gamma expressed in african green monkey CV-1 cells after 24 hrs by luciferase reporter gene assay
T2 sequence (P37231 whole entry): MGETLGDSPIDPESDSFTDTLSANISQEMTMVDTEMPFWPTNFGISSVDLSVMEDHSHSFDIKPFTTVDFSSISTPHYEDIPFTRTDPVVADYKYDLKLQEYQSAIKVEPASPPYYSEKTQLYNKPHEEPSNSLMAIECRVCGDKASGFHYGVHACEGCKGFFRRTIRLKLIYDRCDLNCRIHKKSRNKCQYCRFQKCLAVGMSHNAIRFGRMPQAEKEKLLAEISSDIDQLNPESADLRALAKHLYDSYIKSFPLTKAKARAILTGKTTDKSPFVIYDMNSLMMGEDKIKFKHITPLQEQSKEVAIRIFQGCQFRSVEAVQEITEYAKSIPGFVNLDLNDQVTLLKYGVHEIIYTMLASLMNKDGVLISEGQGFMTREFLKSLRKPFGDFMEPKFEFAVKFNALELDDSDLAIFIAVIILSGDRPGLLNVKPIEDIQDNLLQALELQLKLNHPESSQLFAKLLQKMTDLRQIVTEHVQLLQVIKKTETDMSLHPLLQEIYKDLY

[3] = molecular target: T3, Peroxisome proliferator-activated receptor delta (Homo sapiens, UniProt Q03181); test: Agonist activity at human PPAR-delta expressed in african green monkey CV-1 cells after 24 hrs by luciferase reporter gene assay; procedure, shortened: as §1
T3 sequence (Q03181 whole entry): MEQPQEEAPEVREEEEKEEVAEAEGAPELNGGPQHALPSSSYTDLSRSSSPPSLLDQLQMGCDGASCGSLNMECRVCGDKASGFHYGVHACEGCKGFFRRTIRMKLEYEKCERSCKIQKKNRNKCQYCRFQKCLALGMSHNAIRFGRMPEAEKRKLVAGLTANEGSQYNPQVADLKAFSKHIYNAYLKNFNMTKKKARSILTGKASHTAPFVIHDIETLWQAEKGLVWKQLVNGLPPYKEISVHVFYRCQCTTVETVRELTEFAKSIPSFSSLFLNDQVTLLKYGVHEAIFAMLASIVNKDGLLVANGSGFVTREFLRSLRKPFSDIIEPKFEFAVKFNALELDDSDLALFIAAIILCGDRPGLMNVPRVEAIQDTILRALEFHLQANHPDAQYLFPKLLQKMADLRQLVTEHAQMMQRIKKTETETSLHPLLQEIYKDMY

SMILES | pEC50 [1] | pEC50 [2] | pEC50 [3]
Cc1cc([Se]Cc2sc(-c3ccc(C(F)(F)F)c(F)c3)nc2C)ccc1OCC(=O)O | 6.46 | < 6.00 | 9.00
Cc1cc([Se]Cc2sc(-c3ccc(C(F)(F)F)c(F)c3)nc2C)ccc1OC(C)(C)C(=O)O | 7.61 | 6.54 | 8.74
Cc1cc([Se]Cc2sc(-c3ccc(C(F)(F)F)c(F)c3)nc2C)ccc1OC(C)C(=O)O (configuration not stated) | 7.40 | < 6.00 | 8.07
CCC(Oc1ccc([Se]Cc2sc(-c3ccc(C(F)(F)F)c(F)c3)nc2C)cc1C)C(=O)O (configuration not stated) | < 6.00 | 6.57 | 8.15

From ChEMBL document CHEMBL1629438, “Selective peroxisome proliferator-activated receptor δ isosteric selenium agonists as potent anti-atherogenic agents in vivo” (Bioorg Med Chem Lett, 2010)
